pEC50, pIC50: −log10 of the molar value. Values joined by “and” are separate entries in the source; they are usually repeats but may differ in a detail not shown here. Equal values may be shown once. Each block holds one compound with its values, some of them ahead of it.
Key:
[1] = biological target: Serine/threonine-protein kinase mTOR (Homo sapiens, UniProt P42345); experiment: Inhibition of recombinant human GST tagged mTOR (1360 to 2549 residues) expressed in baculovirus expression system measured by LanthaScreen assay
Outline: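 mTOR inhibition measured by LanthaScreen assay; IC50 values average two independent experiments.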

Cytochrome P450 1A2 = biological target: T1, Cytochrome P450 1A2 (Homo sapiens, UniProt P05177); experiment: Inhibition of CYP1A2 (unknown origin) using Luciferin-ME as substrate at 10 uM preincubated with enzyme and substrate for 5 mins followed by addition of NADPH regeneration system and measured after 60 mins by luminescence method; assay type: ADME
T1 sequence (P05177 whole entry): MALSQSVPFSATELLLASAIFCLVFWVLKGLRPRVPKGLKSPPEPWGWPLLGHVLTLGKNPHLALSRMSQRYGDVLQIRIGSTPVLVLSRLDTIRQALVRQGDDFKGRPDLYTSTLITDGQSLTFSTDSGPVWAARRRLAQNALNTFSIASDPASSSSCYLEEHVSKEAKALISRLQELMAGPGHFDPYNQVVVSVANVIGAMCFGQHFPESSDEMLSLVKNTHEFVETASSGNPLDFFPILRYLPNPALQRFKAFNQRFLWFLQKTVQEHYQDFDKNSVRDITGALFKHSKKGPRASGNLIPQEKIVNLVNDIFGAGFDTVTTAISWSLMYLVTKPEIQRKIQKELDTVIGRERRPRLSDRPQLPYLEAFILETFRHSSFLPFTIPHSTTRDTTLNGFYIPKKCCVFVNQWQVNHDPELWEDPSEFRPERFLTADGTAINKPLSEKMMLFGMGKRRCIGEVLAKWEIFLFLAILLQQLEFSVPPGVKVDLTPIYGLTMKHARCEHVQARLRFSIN
Outline: (§1)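 P450-Glo luminescence assays with these substrates: Luciferin-ME (CYP1A2), Luciferin-PPXE (CYP3A4), Luciferin-H (CYP2C9), LuciferinH-EG (CYP2C19), Luciferin-ME-EG (CYP2D6). Compounds run in 1/3 serial dilutions from 10 µM in 0.5% DMSO with enzyme and substrate. After 5 min preincubation, NADPH regeneration reagent added; 60 min at 37 °C, then detection reagent for 30 min. Background subtracted.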

[2] = Inhibition of PI3K/mTOR in human U2OS cells assessed as inhibition of AKT1 phosphorylation at Ser473 residue by C-ELISA; assay type: cell-based
Outline: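 U2OS osteosarcoma cells grown in 0.1% FBS and serum-stimulated. Endogenous phospho-AKT1 Ser473 quantified by cell-based ELISA with chemiluminescent substrate. Signal plotted against inhibitor concentration and fitted to a sigmoid dose-response curve.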

[3] = AUC (infinity) in BALB/c mouse at 5 mg/kg, iv measured for 8 hrs; assay type: ADME, organism-based; design: route intravenous, dose 5 mg/kg, time 8 hrs; conditions: in vivo
Outline: (§2)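 BALB/c mice dosed I.V. or P.O. at the stated dose; plasma levels followed for 8 h. Parameters from noncompartmental analysis: AUC (h.ng/ml), T1/2 (h), Cl (L/h/Kg), Vd (L/Kg), Cmax (ng/ml), Tmax (h).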

[4] = Oral bioavailability in BALB/c mouse at 10 mg/kg measured for 8 hrs; assay type: ADME, organism-based; conditions: in vivo; outline: as §2
Cytochrome P450 2D6 = Cytochrome P450 2D6 (Homo sapiens, UniProt P10635); experiment: Inhibition of CYP2D6 (unknown origin) using Luciferin-ME-EG as substrate at 10 uM preincubated with enzyme and substrate for 5 mins followed by addition of NADPH regeneration system and measured after 60 mins by luminescence method; assay type: ADME; outline: as §1
Sequence of Cytochrome P450 2D6 (P10635 whole entry): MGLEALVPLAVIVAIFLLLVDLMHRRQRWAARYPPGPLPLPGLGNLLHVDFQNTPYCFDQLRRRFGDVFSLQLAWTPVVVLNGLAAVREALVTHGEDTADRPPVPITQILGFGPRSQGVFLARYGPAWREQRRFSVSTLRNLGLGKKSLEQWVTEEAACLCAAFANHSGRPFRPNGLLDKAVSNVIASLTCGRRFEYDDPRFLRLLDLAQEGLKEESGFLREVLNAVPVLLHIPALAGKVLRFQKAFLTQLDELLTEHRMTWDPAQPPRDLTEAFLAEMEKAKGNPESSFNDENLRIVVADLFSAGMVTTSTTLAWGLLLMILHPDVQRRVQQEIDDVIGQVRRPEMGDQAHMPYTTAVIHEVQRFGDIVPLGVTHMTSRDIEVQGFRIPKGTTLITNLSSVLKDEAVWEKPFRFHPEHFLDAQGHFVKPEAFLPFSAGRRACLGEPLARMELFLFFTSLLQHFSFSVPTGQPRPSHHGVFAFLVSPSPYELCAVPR

[5] = Half life in BALB/c mouse at 5 mg/kg, iv measured for 8 hrs; assay type: ADME, organism-based; conditions: in vivo; outline: as §2
[6] = biological target: Voltage-gated inwardly rectifying potassium channel KCNH2 (Homo sapiens, UniProt Q12809); experiment: Inhibition of human ERG by fluorescence polarization assay
Sequence of Voltage-gated inwardly rectifying potassium channel KCNH2 (Q12809 whole entry): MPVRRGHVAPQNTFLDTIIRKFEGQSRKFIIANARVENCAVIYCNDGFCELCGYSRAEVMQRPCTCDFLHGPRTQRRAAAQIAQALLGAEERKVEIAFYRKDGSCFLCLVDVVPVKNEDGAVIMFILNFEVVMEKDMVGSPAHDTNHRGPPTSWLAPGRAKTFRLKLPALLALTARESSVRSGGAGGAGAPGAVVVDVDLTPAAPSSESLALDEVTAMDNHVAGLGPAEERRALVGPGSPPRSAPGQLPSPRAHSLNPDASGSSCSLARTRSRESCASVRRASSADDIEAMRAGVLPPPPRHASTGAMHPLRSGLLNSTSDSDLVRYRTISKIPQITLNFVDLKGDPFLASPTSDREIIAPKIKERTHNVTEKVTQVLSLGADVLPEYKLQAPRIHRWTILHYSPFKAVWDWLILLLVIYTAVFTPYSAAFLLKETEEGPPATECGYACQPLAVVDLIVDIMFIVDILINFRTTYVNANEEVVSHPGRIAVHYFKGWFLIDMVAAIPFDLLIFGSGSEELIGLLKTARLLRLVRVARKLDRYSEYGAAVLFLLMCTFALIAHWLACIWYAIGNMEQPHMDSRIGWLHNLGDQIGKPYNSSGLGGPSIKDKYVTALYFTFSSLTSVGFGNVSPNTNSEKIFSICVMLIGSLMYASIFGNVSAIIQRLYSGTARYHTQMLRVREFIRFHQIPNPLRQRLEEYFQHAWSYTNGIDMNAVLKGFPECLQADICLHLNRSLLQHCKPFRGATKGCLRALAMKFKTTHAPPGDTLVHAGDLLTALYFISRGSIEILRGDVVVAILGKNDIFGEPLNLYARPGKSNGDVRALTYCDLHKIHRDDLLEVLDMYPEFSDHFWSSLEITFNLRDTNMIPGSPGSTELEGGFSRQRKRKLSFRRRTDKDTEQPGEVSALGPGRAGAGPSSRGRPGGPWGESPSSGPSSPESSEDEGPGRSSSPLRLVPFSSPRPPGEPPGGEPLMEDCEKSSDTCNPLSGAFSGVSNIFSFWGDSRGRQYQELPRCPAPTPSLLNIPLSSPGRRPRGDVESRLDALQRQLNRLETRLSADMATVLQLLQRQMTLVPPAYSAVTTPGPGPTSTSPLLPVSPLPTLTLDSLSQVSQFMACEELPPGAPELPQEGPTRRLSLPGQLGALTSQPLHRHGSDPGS
Outline: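 Predictor h-ERG membrane preparations (sonicated) incubated with test compound dilutions and fluorescent tracer (working 4X tracer at 4 nM) at room temperature for ≥1 h. Read-out by fluorescence polarization, ex 530/25, em 590/35.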

[7] = Clearance in BALB/c mouse at 5 mg/kg, iv measured for 8 hrs; assay type: ADME, organism-based; conditions: in vivo; outline: as §2
[8] = Cmax in BALB/c mouse at 10 mg/kg, po measured for 8 hrs; assay type: ADME, organism-based; design: route oral, dose 10 mg/kg, time 8 hrs; conditions: in vivo; outline: as §2
[9] = Metabolic stability in mouse liver microsomes assessed as parent compound remaining in presence of NADPH regenerating system at 0.5 uM measured after 15 mins by LC-MS/MS analysis; assay type: ADME, Microsome; conditions: read-out: Stabilty
Outline: (§3)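 Human, mouse or rat liver microsomes at 0.5 mg/ml protein with compound at 0.5 µM and NADPH-regenerating system, 37 °C with shaking. Control wells contain 0.1 M potassium phosphate instead of the regenerating system. Reaction stopped with acetonitrile/0.1% formic acid, centrifuged, supernatant analyzed by LC-MS/MS. Result is percent parent compound remaining.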

[10] = Tmax in BALB/c mouse at 10 mg/kg, po measured for 8 hrs; assay type: ADME, organism-based; conditions: in vivo
Outline: (§4)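 Dosing in BALB-C mice intravenously or orally, with plasma sampled over 8 h. Parameters (AUC, T1/2, Cl, Vd, Cmax, Tmax) come from a noncompartmental model. Units: AUC h.ng/ml, Vd L/Kg, Cmax ng/ml, Tmax h.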

[11] = Metabolic stability in human liver microsomes assessed as parent compound remaining in presence of NADPH regenerating system at 0.5 uM measured after 15 mins by LC-MS/MS analysis; assay type: ADME, Microsome; conditions: read-out: Stabilty; outline: as §3
Cytochrome P450 2C19 = Cytochrome P450 2C19 (Homo sapiens, UniProt P33261); experiment: Inhibition of CYP2C19 (unknown origin) using LuciferinH-EG as substrate at 10 uM preincubated with enzyme and substrate for 5 mins followed by addition of NADPH regeneration system and measured after 60 mins by luminescence method; assay type: ADME; outline: as §1
Sequence of Cytochrome P450 2C19 (P33261 whole entry, the tested form may be a part, canonical isoform): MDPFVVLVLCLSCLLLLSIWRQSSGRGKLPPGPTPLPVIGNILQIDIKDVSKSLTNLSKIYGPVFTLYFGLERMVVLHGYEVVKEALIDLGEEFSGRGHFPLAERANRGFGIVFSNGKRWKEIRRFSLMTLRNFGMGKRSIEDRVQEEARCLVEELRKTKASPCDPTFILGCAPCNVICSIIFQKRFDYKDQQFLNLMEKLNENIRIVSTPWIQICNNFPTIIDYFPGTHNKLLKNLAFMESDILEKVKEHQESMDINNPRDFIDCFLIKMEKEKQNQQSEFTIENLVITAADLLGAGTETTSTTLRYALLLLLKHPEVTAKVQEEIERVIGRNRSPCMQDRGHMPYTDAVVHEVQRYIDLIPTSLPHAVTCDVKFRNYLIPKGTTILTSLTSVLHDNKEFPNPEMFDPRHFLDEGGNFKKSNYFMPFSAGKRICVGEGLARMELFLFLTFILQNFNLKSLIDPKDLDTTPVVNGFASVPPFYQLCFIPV

[12] = biological target: Phosphatidylinositol 4,5-bisphosphate 3-kinase catalytic subunit alpha isoform (Homo sapiens, UniProt P42336); experiment: Inhibition of human full length p110alpha (1 to 1068 residues) expressed in baculovirus-infected Sf21 cells by ADP-Hunter Plus assay
Sequence of Phosphatidylinositol 4,5-bisphosphate 3-kinase catalytic subunit alpha isoform (P42336 whole entry, the tested form may be a part, canonical isoform): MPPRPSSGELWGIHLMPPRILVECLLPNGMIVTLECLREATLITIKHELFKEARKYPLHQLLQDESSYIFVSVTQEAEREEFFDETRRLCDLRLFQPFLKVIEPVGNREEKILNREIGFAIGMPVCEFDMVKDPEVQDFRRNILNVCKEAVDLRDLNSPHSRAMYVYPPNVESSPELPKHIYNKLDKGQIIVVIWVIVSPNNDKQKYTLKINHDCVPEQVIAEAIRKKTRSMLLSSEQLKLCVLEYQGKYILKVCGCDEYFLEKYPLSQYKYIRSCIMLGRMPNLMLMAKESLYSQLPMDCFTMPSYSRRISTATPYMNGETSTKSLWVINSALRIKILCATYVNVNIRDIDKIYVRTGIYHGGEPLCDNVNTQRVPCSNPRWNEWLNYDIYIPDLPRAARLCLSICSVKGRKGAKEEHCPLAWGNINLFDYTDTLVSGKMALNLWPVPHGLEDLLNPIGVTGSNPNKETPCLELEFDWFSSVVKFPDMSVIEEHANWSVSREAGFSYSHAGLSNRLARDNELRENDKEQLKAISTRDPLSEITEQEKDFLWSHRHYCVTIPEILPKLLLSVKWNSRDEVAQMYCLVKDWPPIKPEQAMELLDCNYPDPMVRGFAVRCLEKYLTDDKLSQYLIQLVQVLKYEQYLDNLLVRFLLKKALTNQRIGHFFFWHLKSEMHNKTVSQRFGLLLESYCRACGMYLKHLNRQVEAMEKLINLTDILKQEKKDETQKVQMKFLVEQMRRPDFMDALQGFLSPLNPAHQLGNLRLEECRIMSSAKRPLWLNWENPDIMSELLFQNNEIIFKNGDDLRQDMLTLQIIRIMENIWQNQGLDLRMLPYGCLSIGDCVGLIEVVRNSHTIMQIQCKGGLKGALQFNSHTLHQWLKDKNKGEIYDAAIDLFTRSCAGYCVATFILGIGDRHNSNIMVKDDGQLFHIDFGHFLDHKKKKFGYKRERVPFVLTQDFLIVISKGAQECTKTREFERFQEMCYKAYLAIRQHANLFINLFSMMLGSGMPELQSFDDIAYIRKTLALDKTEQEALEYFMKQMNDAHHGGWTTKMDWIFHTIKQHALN

[13] = Plasma concentration in BALB/c mouse at 10 mg/kg, po measured for 8 hrs; assay type: ADME, organism-based; outline: as §4
[14] = Metabolic stability in rat liver microsomes assessed as parent compound remaining in presence of NADPH regenerating system at 0.5 uM measured after 15 mins by LC-MS/MS analysis; assay type: ADME, Microsome; conditions: read-out: Stabilty; outline: as §3
[15] = Half life in BALB/c mouse at 10 mg/kg, po measured for 8 hrs; assay type: ADME, organism-based; conditions: in vivo; outline: as §2
[16] = Volume of distribution in BALB/c mouse at 5 mg/kg, iv measured for 8 hrs; assay type: ADME, organism-based; conditions: in vivo; outline: as §4
Homo sapiens = species on record: Homo sapiens; experiment: Selectivity ratio of IC50 for recombinant human GST tagged mTOR (1360 to 2549 residues) expressed in baculovirus expression system to IC50 for human full length p110alpha (1 to 1068 residues) expressed in baculovirus-infected Sf21 cells
Outline: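 mTOR activity measured by LanthaScreen assay. PI3K-α activity measured by ADP Hunter Plus (ADP accumulation, fluorescence ex 544/em 580 nm), normalized to no-compound control and fitted to a sigmoid dose-response curve. IC50s are the average of two independent experiments. Ratio is mTOR IC50 over PI3K-α IC50.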

[17] = AUC(infinity) in BALB/c mouse at 10 mg/kg, po measured for 8 hrs; assay type: ADME, organism-based; design: route oral, time 8 hrs, dose 10 mg/kg; conditions: in vivo; outline: as §2
Cytochrome P450 2C9 = Cytochrome P450 2C9 (Homo sapiens, UniProt P11712); experiment: Inhibition of CYP2C9 (unknown origin) using Luciferin-H as substrate at 10 uM preincubated with enzyme and substrate for 5 mins followed by addition of NADPH regeneration system and measured after 60 mins by luminescence method; assay type: ADME; outline: as §1
Sequence of Cytochrome P450 2C9 (P11712 whole entry): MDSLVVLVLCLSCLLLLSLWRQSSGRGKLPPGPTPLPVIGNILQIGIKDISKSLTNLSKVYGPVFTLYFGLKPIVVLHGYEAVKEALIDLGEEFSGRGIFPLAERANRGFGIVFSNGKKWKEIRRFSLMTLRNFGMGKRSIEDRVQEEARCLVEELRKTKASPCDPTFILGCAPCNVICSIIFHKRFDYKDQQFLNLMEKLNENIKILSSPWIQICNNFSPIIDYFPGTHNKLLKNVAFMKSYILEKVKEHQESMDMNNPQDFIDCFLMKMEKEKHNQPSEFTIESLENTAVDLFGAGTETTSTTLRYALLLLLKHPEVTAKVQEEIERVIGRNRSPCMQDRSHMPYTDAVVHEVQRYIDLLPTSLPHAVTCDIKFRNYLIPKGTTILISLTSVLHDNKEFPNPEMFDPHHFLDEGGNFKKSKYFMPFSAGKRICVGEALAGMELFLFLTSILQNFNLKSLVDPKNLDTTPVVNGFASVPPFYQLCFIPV

Cytochrome P450 3A4 = Cytochrome P450 3A4 (Homo sapiens, UniProt P08684); experiment: Inhibition of CYP3A4 (unknown origin) using Luciferin-PPXE as substrate at 10 uM preincubated with enzyme and substrate for 5 mins followed by addition of NADPH regeneration system and measured after 60 mins by luminescence method; assay type: ADME; outline: as §1
Sequence of Cytochrome P450 3A4 (P08684 whole entry): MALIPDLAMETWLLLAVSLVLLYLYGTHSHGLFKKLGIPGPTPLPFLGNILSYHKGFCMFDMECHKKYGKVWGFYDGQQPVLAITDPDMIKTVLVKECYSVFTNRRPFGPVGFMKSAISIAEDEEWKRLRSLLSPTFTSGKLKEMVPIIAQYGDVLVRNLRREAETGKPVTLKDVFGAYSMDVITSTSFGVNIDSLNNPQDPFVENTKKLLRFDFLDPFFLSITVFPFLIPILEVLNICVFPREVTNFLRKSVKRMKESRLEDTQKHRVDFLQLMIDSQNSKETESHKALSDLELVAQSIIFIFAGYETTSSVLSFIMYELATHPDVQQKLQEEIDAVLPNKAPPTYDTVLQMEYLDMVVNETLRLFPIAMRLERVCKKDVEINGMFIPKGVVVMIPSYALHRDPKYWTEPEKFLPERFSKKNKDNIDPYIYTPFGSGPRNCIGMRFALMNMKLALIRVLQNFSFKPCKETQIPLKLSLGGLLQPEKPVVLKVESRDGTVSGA

SMILES: COc1ncc2cc1NS(=O)(=O)c1cccc(c1)C(=O)NCc1cccc(c1F)-c1ccnc3ccc-2cc13
pIC50 [1]: 6.65

SMILES: COc1ncc2cc1NS(=O)(=O)c1cccc(c1)C(=O)NCCn1cc(cn1)-c1cnc3ccc-2nn13
pIC50 [1]: 8.25

SMILES: COc1ncc2cc1NS(=O)(=O)c1cc(c(F)cc1F)C(=O)NCc1cncc(c1)-c1ccnc3ccc-2cc13
pIC50 (Cytochrome P450 1A2): < 4.52
pEC50 [2]: 7.97
AUC(0-inf) [3]: 9470 ng·h/mL
bioavailability [4]: 40.6%
pIC50 (Cytochrome P450 2D6): < 4.52
half-life [5]: 34.2 min
pIC50 [6]: < 4.52
clearance [7]: 8.83 mL/min/kg
Cmax [8]: 3390 ng/mL
remaining at 0.25 h, 0.5 µM [9]: 88%
Tmax [10]: 15 min
remaining at 0.25 h, 0.5 µM [11]: 89%
pIC50 (Cytochrome P450 2C19): < 4.52
pIC50 [12]: 9.10
concentration at 8 h [13]: 264 ng/mL
remaining at 0.25 h, 0.5 µM [14]: 97%
pIC50 [1]: 7.65
half-life [15]: 167 min
Vd [16]: 0.28 L/kg
Ratio IC50 (Homo sapiens): 27.8
AUC(0-inf) [17]: 7680 ng·h/mL
pIC50 (Cytochrome P450 2C9): 5.08
pIC50 (Cytochrome P450 3A4): < 4.52

SMILES: COc1ncc2cc1NS(=O)(=O)c1cccc(c1)C(=O)NCc1cncc(c1)Cc1cnc3sc-2nn13
pIC50 [6]: < 4.52
pIC50 [12]: 8.05
pIC50 [1]: 6.44
Ratio IC50 (Homo sapiens): 40.4

SMILES: COc1ncc2cc1NS(=O)(=O)c1cccc(c1)C(=O)NCCn1cc(cn1)-c1cnn3ccc-2nc13
pIC50 [1]: 7.18

SMILES: COc1ncc2cc1NS(=O)(=O)c1cccc(c1)C(=O)NCC1CCN(CC1)c1ncnc3ccc-2cc13
pIC50 [1]: 7.63

SMILES: COc1ncc2cc1NS(=O)(=O)c1cccc(c1)C(=O)NCc1cccc(c1)-c1ncnc3ccc-2cc13
pIC50 (Cytochrome P450 1A2): < 4.52
pEC50 [2]: 7.32
pIC50 (Cytochrome P450 2D6): < 4.52
pIC50 [6]: < 4.52
remaining at 0.25 h, 0.5 µM [9]: 74%
remaining at 0.25 h, 0.5 µM [11]: 97%
pIC50 (Cytochrome P450 2C19): < 4.52
pIC50 [12]: 8.60
remaining at 0.25 h, 0.5 µM [14]: 91%
pIC50 (Cytochrome P450 2C9): < 4.52
pIC50 (Cytochrome P450 3A4): < 4.52

SMILES: COc1ncc2cc1NS(=O)(=O)c1cccc(c1)C(=O)NCc1cncc(c1)-c1cnn3ccc-2nc13
pIC50 [1]: 7.17

SMILES: COc1ncc2cc1NS(=O)(=O)c1cccc(c1)C(=O)NCc1cc(ccn1)-c1ccnc3ccc-2cc13
pIC50 [6]: < 4.52
pIC50 [12]: 8.21
pIC50 [1]: 6.91 and 7.14

Next, values leading:

pIC50 [1]: 9.52
SMILES: COc1ncc2cc1NS(=O)(=O)c1cccc(c1)C(=O)NCc1cncc(c1)-c1ccnc3ccc-2cc13

pIC50 [1]: 8.27
SMILES: COc1ncc2cc1NS(=O)(=O)c1cc(c(F)cc1F)C(=O)NCc1cncc(c1)-c1ccnc3ccc-2nc13

pIC50 [1]: 8.33
SMILES: COc1ncc2cc1NS(=O)(=O)c1cccc(c1)C(=O)NCc1cccc(c1)-c1ncnc3sc-2cc13

pIC50 [1]: 8.39
SMILES: COc1ncc2cc1NS(=O)(=O)c1cccc(c1)C(=O)NCC1CCN(CC1)c1ccnc3ccc-2cc13
